Results as given in ChEMBL document CHEMBL3102807, “Angustifonines A and B, cytotoxic bisindole alkaloids from Bousigonia angustifolia” (J Nat Prod, 2014).

Key:
Format in all cases: functional, cell-based
SW480 = experiment: Cytotoxicity against human SW480 cells after 48 hrs by MTT assay; details: SW480, 48 h
Procedure, shortened: (§1)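 Cells kept in RPMI-1640 or DMEM with 10% FBS, 37 °C, 5% CO2; adherent cells allowed to attach 12 h in 96-well plates. Exposed in triplicate to 0.0625, 0.32, 1.6, 8 and 40 μM for 48 h, cisplatin and paclitaxel as positive controls. MTT (100 μg/well) added for 4 h at 37 °C, lysis in 20% SDS/50% DMF, OD at 595 nm; IC50 by Reed–Muench method.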

MCF7 = experiment: Cytotoxicity against human MCF7 cells after 48 hrs by MTT assay; details: MCF7, 48 h; procedure, shortened: as §1
A549 = experiment: Cytotoxicity against human A549 cells after 48 hrs by MTT assay; details: A549, 48 h; procedure, shortened: as §1
SMMC-7721 = experiment: Cytotoxicity against human SMMC7721 cells after 48 hrs by MTT assay; details: SMMC-7721, 48 h; procedure, shortened: as §1
HL-60 = experiment: Cytotoxicity against human HL60 cells after 48 hrs by MTT assay; details: HL-60, 48 h; procedure, shortened: as §1

Row | Compound | IC50 (SW480) [µM] | IC50 (MCF7) [µM] | IC50 (A549) [µM] | IC50 (SMMC-7721) [µM] | IC50 (HL-60) [µM]
1 | CC[C@]12C=CCN3Cc4c(n(c5ccccc5c4=O)[C@@H](c4cc5c(cc4OC)NC4=C(C(=O)OC)C[C@]6([C@@H](C)O)C=CCN7CC[C@@]45[C@@H]76)C1)[C@@H]32 | 13.9 | 12.1 | 16.2 | 15.3 | 9.6
2 | CC[C@]12C=CCN3Cc4c(n(c5ccccc5c4=O)[C@@H](c4cc5c(cc4OC)NC4=C(C(=O)OC)C[C@]6(CC)C=CCN7CC[C@@]45[C@@H]76)C1)[C@@H]32 | 2.71 | 3.61 | 7.23 | 10.6 | 3.03
3 | CC(=O)O[C@H]1C(=O)[C@@]2(C)[C@H]([C@H](OC(=O)c3ccccc3)[C@]3(O)C[C@H](OC(=O)[C@H](O)[C@@H](NC(=O)c4ccccc4)c4ccccc4)C(C)=C1C3(C)C)[C@]1(OC(C)=O)CO[C@@H]1C[C@@H]2O [PACLITAXEL] | < 0.008 | < 0.008 | < 0.008 | < 0.008 | < 0.008
